6 molecules from ChEMBL document CHEMBL2157916, “Design and synthesis of potent hydroxyethylamine (HEA) BACE-1 inhibitors carrying prime side 4,5,6,7-tetrahydrobenzazole and 4,5,6,7-tetrahydropyridinoazole templates” (Bioorg Med Chem Lett, 2012) can be followed below.

Series [1] can be described thus: Apparent permeability across human Caco2 cells. Format: ADME, cell-based. To be noted: Caco-2.
A short description of series [2]: Intrinsic clearance in human liver microsomes. Format: ADME, Microsome. The following applies: read-out: CLH. For orientation: Microsomes from liver hold many membrane-bound enzymes, among them those of drug oxidation.
Series [3] in a line: Drug uptake in C57/B1 mouse brain at 20 umol/kg, iv at 0.5 hrs. Format: ADME, organism-based. The following applies: read-out: Drug uptake. The gist of the method: (§1)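 Male C57/B1 mice dosed iv at 20 μmol/kg. Brain and plasma exposure measured 0.5 h after dose, with brain levels followed up to 6 h after dose.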
Series [4] in a line: Plasma concentration in C57/B1 mouse at 20 umol/kg, iv at 0.5 hrs. It is filed as ADME, organism-based. The gist of the method: as §1
The nature of series [5]: Drug uptake in C57/B1 mouse brain at 20 umol/kg, iv up to 6 hrs. Format: ADME, organism-based. The following applies: read-out: Drug uptake. In a few lines:
as §1

Series [6] can be described thus: Plasma concentration in C57/B1 mouse at […], sc administered for 24 hrs. It is filed as ADME, organism-based.
The nature of series [7]: Ratio of drug uptake in brain to plasma in C57/B1 mouse at […], sc administered for 24 hrs. It is filed as ADME, organism-based. To be noted: read-out: BPR.

As to `CC(=O)N[C@@H](Cc1ccccc1)[C@H](O)CN[C@H]1CC(C)(C)Oc2ccc(CC(C)(C)C)cc21`, the Papp (as a rule, a coefficient for how fast a substance crosses the barrier) in series [1] worked out at 21 ×10⁻⁶ cm/s. In series [2], the microsomal CLint is 200 µL/min/mg.
Take `CC(=O)N[C@@H](Cc1ccccc1)[C@H](O)CNC1CC(C)(C)Cc2[nH]c(CC(C)(C)C)nc21` (mixture of isomers): the microsomal CLint in series [2] is 15 µL/min/mg.
For the molecule `CC(=O)N[C@@H](Cc1ccccc1)[C@H](O)CNC1CC(C)(C)Oc2sc(CC(C)(C)C)cc21` (mixture of isomers), in series [1], the Papp is 5.6 ×10⁻⁶ cm/s. Moreover, the microsomal CLint in series [2] turned out to be 82 µL/min/mg.
Take `CC(=O)N[C@@H](Cc1ccccc1)[C@H](O)CN[C@H]1CC(C)(C)Cn2nc(CC(C)(C)C)cc21`: in series [1], the Papp came out at 5 ×10⁻⁶ cm/s. Besides, the microsomal CLint in series [2] was found to be 70 µL/min/mg.
Taken in the same sequence, the figures for `CC(=O)N[C@@H](Cc1ccccc1)[C@H](O)CN[C@H]1CC(C)(C)Cc2nn(CC(C)C)cc21` were 1.6 ×10⁻⁶ cm/s and 16 µL/min/mg.
For the molecule `CC(=O)N[C@@H](Cc1ccccc1)[C@H](O)CNC1CC(C)(C)Cc2nn(CC(C)(C)C)cc21` (mixture of isomers), the Papp in series [1] is 1.5 ×10⁻⁶ cm/s. The results for the concentration at 0.5 h in series [3] and in series [4] were 200 nM and 4.75 µM, respectively. In series [5], the concentration at 6 h is 68 nM. This molecule returned a concentration at 24 h in series [6] of 450 nM. Also, the Kp at 24 h in series [7] came out at 0.69. Moreover, the microsomal CLint in series [2] is 25 µL/min/mg.
